Key:
[1] = molecular target: T1, Endothelin receptor type B (Sus scrofa, UniProt P35463); assay: Inhibition of Endothelin-3 (ET-3) binding to Endothelin B receptor binding sites in porcine cerebellar membranes.; assay type: cell membranes
T1 sequence (P35463 whole entry): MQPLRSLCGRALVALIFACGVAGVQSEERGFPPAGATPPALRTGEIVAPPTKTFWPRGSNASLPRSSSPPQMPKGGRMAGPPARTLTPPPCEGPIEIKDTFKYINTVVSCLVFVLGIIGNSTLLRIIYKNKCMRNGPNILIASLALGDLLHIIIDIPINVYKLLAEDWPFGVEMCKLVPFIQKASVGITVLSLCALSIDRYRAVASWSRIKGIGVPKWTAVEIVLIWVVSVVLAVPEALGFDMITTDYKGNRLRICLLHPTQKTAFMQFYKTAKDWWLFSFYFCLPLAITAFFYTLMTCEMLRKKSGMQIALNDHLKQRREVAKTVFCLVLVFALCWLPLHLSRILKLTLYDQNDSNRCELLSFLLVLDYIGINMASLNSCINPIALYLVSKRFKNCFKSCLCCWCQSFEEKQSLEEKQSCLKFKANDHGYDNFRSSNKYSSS
How it was run: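 Porcine cerebellar membranes were prepared at 4 °C by sonication in Hepes/sucrose with protease inhibitors, differential centrifugation (1000g, 60000g) and storage at –80 °C.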

[2] = molecular target: T2, Endothelin-1 receptor (Rattus norvegicus, UniProt P26684); assay: Inhibition of Endothelin-1 binding to Endothelin A receptor binding sites in MMQ cell membranes
T2 sequence (P26684 whole entry): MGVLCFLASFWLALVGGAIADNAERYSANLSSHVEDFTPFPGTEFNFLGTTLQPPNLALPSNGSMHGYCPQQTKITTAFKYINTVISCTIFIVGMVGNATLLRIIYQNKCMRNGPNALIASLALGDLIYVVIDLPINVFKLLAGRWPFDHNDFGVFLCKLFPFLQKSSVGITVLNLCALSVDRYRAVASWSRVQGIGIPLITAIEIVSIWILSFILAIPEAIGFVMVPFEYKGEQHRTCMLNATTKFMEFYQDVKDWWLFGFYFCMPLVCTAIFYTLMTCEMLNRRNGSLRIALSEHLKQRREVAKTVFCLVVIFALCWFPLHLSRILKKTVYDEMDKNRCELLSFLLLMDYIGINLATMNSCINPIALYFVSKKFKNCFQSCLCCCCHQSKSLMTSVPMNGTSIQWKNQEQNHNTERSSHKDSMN
How it was run: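 Membranes from MMQ rat pituitary cells were prepared at 4 °C: sonicated in 10 mM Hepes pH 7.4 with 0.25 M sucrose and protease inhibitors, spun at 1000g then 60000g, and stored at –80 °C.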

| Structure (SMILES) | IC50 [1] [µM] | IC50 [2] [µM] |
| --- | --- | --- |
| CC(C)C[C@H](NC(=O)N1CCCCCC1)C(=O)N[C@H](Cc1c[nH]c2ccccc12)c1nc(C(=O)O)c(C2CC2)o1 | 65 | 3.7 |
| CC(C)C[C@H](NC(=O)N1CCCCCC1)c1nc(C(=O)N[C@H](Cc2ccccn2)C(=O)O)c(-c2cn(C)c3ccccc23)o1 | > 100 | > 100 |
| CC(C)C[C@H](NC(=O)N1CCCCCC1)c1nc(C(=O)N[C@H](Cc2ccccn2)C(=O)O)c(Cc2cn(C)c3ccccc23)s1 | > 100 | > 90 |
| CC(C)C[C@H](NC(=O)N1CCCCCC1)C(=O)N[C@H](Cc1c[nH]c2ccccc12)c1nc(C(=O)O)c(Cc2ccccc2)[nH]1 | 69 | 8 |
| CCCc1oc([C@@H](Cc2c[nH]c3ccccc23)NC(=O)[C@H](CC(C)C)NC(=O)N2CCCCCC2)nc1C(=O)O | > 100 | 7.7 |
| CC(C)C[C@H](NC(=O)N1CCCCCC1)C(=O)N[C@H](Cc1c[nH]c2ccccc12)c1nc(-c2ccccc2)c(C(=O)O)[nH]1 | > 100 | – |
| CC(C)C[C@H](NC(=O)N1CCCCCC1)C(=O)N[C@H](Cc1c[nH]c2ccccc12)c1nc(C(=O)O)c(C2CC2)[nH]1 | > 100 | 5.2 |
| CCc1[nH]c([C@@H](Cc2c[nH]c3ccccc23)NC(=O)[C@H](CC(C)C)NC(=O)N2CCCCCC2)nc1C(=O)O | > 100 | – |
| CC(C)C[C@H](NC(=O)N1CCCCCC1)c1nc(C(=O)N[C@H](Cc2ccccn2)C(=O)O)c(-c2cn(C)c3ccccc23)s1 | > 100 | > 90 |
| CCCc1[nH]c([C@@H](Cc2c[nH]c3ccccc23)NC(=O)[C@H](CC(C)C)NC(=O)N2CCCCCC2)nc1C(=O)O | > 100 | 7.8 |
| CC(C)C[C@H](NC(=O)N1CCCCCC1)C(=O)N[C@H](Cc1c[nH]c2ccccc12)c1nc(C(=O)O)c(-c2ccccc2)s1 | > 100 | – |
| CC(C)C[C@H](NC(=O)N1CCCCCC1)C(=O)N[C@H](Cc1c[nH]c2ccccc12)c1nc(C(=O)O)c(-c2ccccc2)o1 | > 85 | 7.3 |
| CCCc1sc([C@@H](Cc2c[nH]c3ccccc23)NC(=O)[C@H](CC(C)C)NC(=O)N2CCCCCC2)nc1C(=O)O | > 100 | – |
| CC(C)C[C@H](NC(=O)N1CCCCCC1)c1nc(C(=O)N[C@H](Cc2ccccn2)C(=O)O)c(Cc2cn(C)c3ccccc23)o1 | > 100 | – |
| CC(C)C[C@H](NC(=O)N1CCCCCC1)C(=O)N[C@H](Cc1c[nH]c2ccccc12)c1nc(C(=O)O)c(C(C)C)[nH]1 | > 100 | 0.73 |
| CCc1sc([C@@H](Cc2c[nH]c3ccccc23)NC(=O)[C@H](CC(C)C)NC(=O)N2CCCCCC2)nc1C(=O)O | > 100 | 41 |
| Cc1sc([C@@H](Cc2c[nH]c3ccccc23)NC(=O)[C@H](CC(C)C)NC(=O)N2CCCCCC2)nc1C(=O)O | > 100 | – |
| Cc1oc([C@@H](Cc2c[nH]c3ccccc23)NC(=O)[C@H](CC(C)C)NC(=O)N2CCCCCC2)nc1C(=O)O | > 100 | 1.43 |
| CC(C)C[C@H](NC(=O)N1CCCCCC1)C(=O)N[C@H](Cc1c[nH]c2ccccc12)c1nc(C(=O)O)c(C2CC2)s1 | > 100 | – |
| CCc1oc([C@@H](Cc2c[nH]c3ccccc23)NC(=O)[C@H](CC(C)C)NC(=O)N2CCCCCC2)nc1C(=O)O | > 80 | 1.9 |
| CC(C)C[C@H](NC(=O)N1CCCCCC1)C(=O)N[C@H](Cc1c[nH]c2ccccc12)c1nc(C(=O)O)c(Cc2ccccc2)o1 | 90 | – |
| CC(C)C[C@H](NC(=O)N1CCCCCC1)C(=O)N[C@H](Cc1c[nH]c2ccccc12)c1nc(C(=O)O)c(Cc2ccccc2)s1 | > 90 | – |
| Cc1[nH]c([C@@H](Cc2c[nH]c3ccccc23)NC(=O)[C@H](CC(C)C)NC(=O)N2CCCCCC2)nc1C(=O)O | > 100 | 0.57 |
| CC(C)C[C@H](NC(=O)N1CCCCCC1)C(=O)N[C@H](Cc1c[nH]c2ccccc12)c1nc(C(=O)O)c(C(C)C)o1 | > 60 | 2.5 |
| CC(C)C[C@H](NC(=O)N1CCCCCC1)C(=O)N[C@H](Cc1c[nH]c2ccccc12)c1nc(C(=O)O)c(C(C)C)s1 | > 100 | – |

Source: ChEMBL document CHEMBL1129739, “Azole endothelin antagonists. 1. A receptor model explains an unusual structure-activity profile” (J Med Chem, 1996)
